BindingDB's records for PubMed 34730959 (The University of Sydney, 2022)

Target: Procathepsin L (Homo sapiens, UniProt P07711)
Assay: Inhibition of human recombinant Cathepsin L assessed remaining activity using Z-FR-AMC as substrate incubated for 30 mins by fluorometric assay
Procedure, shortened: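 Recombinant human cathepsins: L, B, V and K at 1.11 nM, S at 4.44 nM. Each was preincubated 30 min at 25 °C with 3333 to 0.006 nM compound. Z-FR-AMC was added at 40 μM final. AMC release rate over 0–30 min was compared with DMSO (ex/em 360/460). IC50 from four technical replicates.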

Chain of Procathepsin L (P07711 whole entry): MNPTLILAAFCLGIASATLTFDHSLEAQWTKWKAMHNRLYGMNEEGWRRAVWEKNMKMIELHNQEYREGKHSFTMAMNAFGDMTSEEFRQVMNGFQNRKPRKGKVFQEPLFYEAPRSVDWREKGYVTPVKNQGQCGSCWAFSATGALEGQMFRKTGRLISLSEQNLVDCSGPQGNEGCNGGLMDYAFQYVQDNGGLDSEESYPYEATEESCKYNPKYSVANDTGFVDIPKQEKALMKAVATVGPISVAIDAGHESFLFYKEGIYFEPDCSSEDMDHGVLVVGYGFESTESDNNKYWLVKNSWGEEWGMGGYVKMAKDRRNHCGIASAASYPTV

COC1=CC(=O)N(C(=O)/C=C/[C@H](C)NC(=O)[C@H](CCc2ccccc2)NC(=O)[C@H](CC2CCCCC2)NC(=O)[C@H](C(C)C)N(C)C)[C@H]1Cc1c[nH]c2ccccc12
IC50: 6 pM
